Results reported in paper PMC7172891 (Peptides, 2008).

Tests used:
[1] = PC/Chol (1:1) LUV, probe dilution assay; cited from earlier work
HSV-1 = HSV-1 virus entry assay: plaque inhibition on Vero cells; assay type: cell-based; conditions: for activity in dose-dependent inhibition assay of HSV entry: co-treatment, up to 500 μM, Vero cells; for inhibition of HSV-1 infectivity, cell pre-exposure: peptide 250 μM, Vero cells treated with peptide before viral challenge
HIV-1 = conditions: cited from earlier work
[2] = Circular dichroism: helix content and oligomeric state; assay type: physicochemical; conditions: for ratio θ222/θ208 (monomer about 0.8, oligomer above 1.0) / percentage of helix (CD, ellipticity at 222 nm): peptide 20 μM
Outline: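 CD spectra at room temperature in 1.0 or 0.1 cm quartz cells. Peptide 20 μM titrated in varying % TFE; 5–200 μM series in buffer, 20% TFE and […]. For lipid samples, peptide in TFE was mixed with lipid in chloroform, dried, lyophilised and rehydrated in water to 0.9 mM final lipid. Scans averaged (three, 260–195 nm), blank-corrected, converted to MRE.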

[3] = test system: parainfluenza-2 virus (PIV-2); assay: Inhibition of PIV-2 infectivity, co-exposure mode; assay type: cell-based; conditions: peptide 250 and 500 μM
Outline: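 Co-exposure: cells and virus inoculum incubated together with peptide for 45 min at 37 °C. Non-penetrated virus inactivated with low-pH citrate buffer. Cells then held 48 h at 37 °C in DMEM with CMC, and plaques counted. Run in triplicate. Percent inhibition calculated against no-peptide control, with standard deviations; scrambled peptides run in parallel.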

[4] = Native gel electrophoresis: oligomeric state of peptides; assay type: physicochemical; conditions: without SDS and with 4 mM and 5 mM SDS
Outline: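 Peptide solution (1 mM in phosphate buffer pH 7.3, before mixing) incubated alone or with 4 or 5 mM SDS for 5 min at 25 °C. Non-denaturing PAGE with 4% stacking and 12% separating gel, run 2.5 h at constant 30 mA. Bands visualised with Coomassie R-250.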

[5] = Solubility / precipitation observations; assay type: physicochemical

## TWLATRGLLRSPGRYVYFSPSASTWPVGIWTTGELVLGCDAAL [gH220–262]
[1]
  ability to induce fusion of vesicles (lipid mixing), previously reported: able to induce fusion
HSV-1
  activity in dose-dependent inhibition assay of HSV entry: non-significant activity

## AAHLIDALYAEFLGGRVLTTPVVHRALFYASAVLRQPFLAGVPSA [gH493–537]
[1]
  ability to induce fusion of vesicles (lipid mixing), previously reported: able to induce fusion
HSV-1; peptide 250 μM added after 45 min infection of Vero cells
  inhibition of HSV-1 infectivity, post-exposure treatment: not active
HSV-1
  inhibition of HSV-1 infectivity, cell pre-exposure: not active

## RLTGLLATSGFAFVNAAHANGAVCLSDLLGFLAHSRALAG [gH381–420]
[1]
  ability to induce fusion of vesicles (lipid mixing), previously reported: able to induce fusion
HSV-1
  activity in dose-dependent inhibition assay of HSV entry: non-significant activity

## Enfuvirtide
HIV-1
  inhibition of HIV-1: active at low nanomolar concentration

## GLASTLTRWAHYNALIRAF [gH626–644]
[1]
  ability to induce fusion of vesicles (lipid mixing), previously reported: able to induce fusion
[2]; 20% TFE, TFE titration
  ratio θ222/θ208 (monomer about 0.8, oligomer above 1.0): approximately 1.05
[2]; 20% TFE, peptide 5 μM
  helicity (CD, ellipticity at 222 nm): about 19%
[2]; 20% TFE, room temperature
  percentage of helix (CD, ellipticity at 222 nm): 27%
[2]; 20% TFE, peptide 5–200 μM
  ratio θ222/θ208 over peptide concentration: around 1
[2]; CD data
  concentration at which the peptide already oligomerises (CD): 50 µM
[2]; buffer solution, spectra unaltered over 5–200 μM
  conformation in buffer solution (CD): random coil conformation
[2]; higher percentages of TFE
  ratio θ222/θ208 (monomer about 0.8, oligomer above 1.0): 0.76
[2]; increasing (higher) concentrations of TFE
  percentage of helix (CD, ellipticity at 222 nm): approximately 35%
HSV-1
  inhibition of HSV-1 infectivity, cell pre-exposure: partially inhibit viral entry
[3]
  effect on parainfluenzavirus-2 (PIV-2) infectivity: none of these peptides exerted any significant effect
[4]
  oligomer order in NATIVE-PAGE: forms higher order oligomers compared to gH493–512
[5]; 500 μM
  precipitation in inhibition experiments: probably indicating a precipitation of the peptide at this concentration
[5]; in presence of membranes, concentrations assayed in CD studies (5–200 μM)
  precipitation / macroscopic aggregation: did not precipitate or otherwise form macroscopic aggregates
